Measurements collected from several papers.
Lines come from different studies, so protocols differ.
Target: Vascular endothelial growth factor receptor 1 (FLT1, Homo sapiens, UniProt P17948)

The activity vs control of `Cc1ccc(C(=O)NCc2ccsc2)cc1C#Cc1cn(C(C)C)c2ncnc(N)c12` is reported as -1% (enzyme activity; inhibitor; 1 µM).
`C=CC(=O)Nc1cc(Nc2nccc(Nc3cc(Cl)c(F)cc3C(C)(C)O)n2)c(OC)cc1N1CC[C@@H](N(C)C)C1` gave an inhibition of 0% (enzyme activity; inhibitor; 1 µM).
`Cc1ccc(-n2nc(C(C)(C)C)cc2NC(=O)Nc2ccc(OCCN3CCOCC3)c3ccccc23)cc1` gave an inhibition of 96% (enzyme activity; inhibitor; 10 µM).
With `Nc1nc(NC2CCCCC2)sc1C(=O)c1ccccc1` the remaining activity was 57% (enzyme activity; inhibitor; 10 µM).
`CC(C)CC(=O)N1CCc2nc(-c3ccc(Br)cc3)nc(N(C)Cc3ccccc3)c2C1` has a remaining binding of 100% (cell-free assay; competition with immobilised ligand; 0.1 µM).
For `Nc1ncnc2occ(-c3ccc(NC(=O)Nc4cc(C(F)(F)F)ccc4F)cc3)c12`, the remaining signal was 0.55% (cell-free assay; 20 µM).
`CN(c1ncccc1CNc1nc(Nc2ccc3c(c2)CC(=O)N3)ncc1C(F)(F)F)S(C)(=O)=O` gave an inhibition of 80% (enzyme activity; inhibitor; 1 µM).
For `CC/C(=N\NC(=O)NCc1cccc(O)c1)c1ccc(O)c(C)c1O`, the inhibition was 2.5% (enzyme activity; inhibitor; 0.1 µM).
For `O=C1Nc2ccc(Cl)cc2C1=Cc1cc(Cl)c(O)c(Cl)c1`, the remaining signal was 85% (cell-free assay; 0.5 µM).
With `O=S(=O)(NC1CCC(c2cc(F)ccc2F)(S(=O)(=O)c2ccc(Cl)cc2)CC1)C(F)(F)F` (stereo not drawn) the remaining binding was 86% (cell-free assay; competition with immobilised ligand; 1 µM).
With `CCN(CC)c1ccc(C2=NNC(=O)CC2C)cc1[N+](=O)[O-]` (stereo not drawn) the remaining activity was 104% (enzyme activity; inhibitor; 10 µM).
With `O=C1NC(=O)c2cc(Nc3ccc(F)cc3)c(Nc3ccc(F)cc3)cc21` the remaining signal was 81.5% (cell-free assay; 0.5 µM).
For `CS(=O)(=O)NCC[C@H](NC(=O)c1cncc2c1cnn2-c1ccc(F)cc1)c1ccnc(S(C)(=O)=O)c1`, the remaining binding was 90% (cell-free assay; competition with immobilised ligand; 1 µM).
`CC(C)(C)C(=O)c1sc(NC2CCCCC2)nc1N` gave a remaining activity of 82% (enzyme activity; inhibitor; 10 µM).
`Cc1cc(NC(=O)c2cccc3cc(-c4cccc5[nH]nc(N)c45)ccc23)ccc1F` gave an activity vs control of 2% (enzyme activity; inhibitor; 0.1 µM).
`Cc1ccc(Nc2nccc(N(C)c3ccc4c(C)n(C)nc4c3)n2)cc1S(N)(=O)=O` has an inhibition of 100% (enzyme activity; inhibitor; 0.3 µM).
`CNC(=O)c1cc2c(Oc3ccc(NC(=O)C4(C(=O)Nc5ccc(F)cc5)CC4)cc3)ccnc2cc1OC` has an inhibition of 106% (enzyme activity; inhibitor; radiometric; 1 µM).
`CCN(CC)CCNC(=O)c1c(C)[nH]c(/C=C2\C(=O)Nc3ccc(F)cc32)c1C` gave an inhibition of 99% (enzyme activity; inhibitor; 0.3 µM).
The remaining binding of `CC1CCCN1c1nccc(-c2cnn3ncccc23)n1` (stereo not drawn) is reported as 100% (binding; 1 µM).
`CSc1cccnc1N1CCN(Cc2nc3ccccc3[nH]2)CC1` has a remaining binding of 100% (cell-free assay; competition with immobilised ligand; 1 µM).
For `COc1cc2ncnc(Nc3ccc(Oc4ccccc4)c(C)c3C)c2cc1OC`, the inhibition was 0% (enzyme activity; inhibitor; 1 µM).
`O=C(N[C@H]1CCCCC/C=C\C2C[C@@]2(C(=O)O)NC(=O)[C@@H]2C[C@@H](Oc3ccncc3)CN2C1=O)OC1CCCC1` (stereo partly drawn) gave a remaining binding of 100% (cell-free assay; competition with immobilised ligand; 1 µM).
The remaining activity of `Cc1sc(C(=O)NC2COC2)cc1-n1cc(NC(=O)Nc2c(F)cccc2Cl)cn1` is reported as 84.1% (enzyme activity; inhibitor; 10 µM).
The remaining binding of `Cc1cc(-n2nc(Cc3cc(F)cc(C(F)(F)F)c3)nc2C)ccc1C(N)=O` is reported as 100% (cell-free assay; competition with immobilised ligand; 1 µM).
`COc1cc(Nc2cnc(C#N)c(O[C@H](C)CN(C)C)n2)ncc1-c1cnn(C)c1` gave a remaining activity of 90% (enzyme activity; inhibitor; radiometric; 1 µM).
The inhibition of `CNCc1ccc(-c2cc(-c3nc(-c4ccc(S(=O)(=O)C(C)C)cc4)cnc3N)on2)cc1` is reported as 83% (enzyme activity; inhibitor; 2 µM).
With `COc1cc(-c2cn(C3CCc4c(F)cccc4N(CC(F)(F)F)C3=O)nn2)ccc1-n1cnc(C)c1` (stereo not drawn) the remaining binding was 97% (cell-free assay; competition with immobilised ligand; 1 µM).
`CCCS(=O)(=O)Nc1ccc(F)c(C(=O)c2c[nH]c3ncc(-c4ccc(Cl)cc4)cc23)c1F` gave an inhibition of less than 10% (enzyme activity; inhibitor; 1 µM).
`CC(C)(C)c1nc(-c2cccc(NS(=O)(=O)c3c(F)cccc3F)c2F)c(-c2ccnc(N)n2)s1` gave a remaining activity of 84% (enzyme activity; inhibitor; radiometric; 1 µM).
With `CCCOc1ccc([C@@H]2[C@@H](C(=O)O)[C@H](c3ccc4c(c3)OCO4)CN2CC(=O)Nc2c(CC)cccc2CC)cc1` the remaining binding was 94% (cell-free assay; competition with immobilised ligand; 1 µM).
